A selection: hits, their analogues and other compounds. The true share with any hit is near 3.6%.
Hsp70 act = transcriptional activators of Hsp70 | 200,000 tested, 0.04% active | HeLa Hsp70 promoter luciferase reporter, luminescence; scaled: vehicle 0, proteasome-inhibitor control 100% | activation, % at 10 µM | AID 1203;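 active = activation above the mean across all tested compounds plus 3 SD, cutoff set per campaign, cut at about 5.5% in these data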
STAT3 activator = increases IL-6 driven STAT3 reporter signal; U3A cells, IL-6 STAT3-luciferase reporter, luminescence; 100% = signal with IL-6 EC80 alone; activation (% of control), % at 5.6 µM; 190,000 tested, 0.91% active; AID 871;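 active = activation above the screen-wide mean of compound activation plus 3 SD, cut at about 130% in these data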
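Test system: Human STAT1-deficient U3A cells with stable STAT3-luciferase reporter | Also added: Interleukin-6, 33 ng/mL | Timing: Compound pre-incubation 1 h before IL-6, then 6 h stimulation at 37 °C | Technique: Luciferase reporter luminescence | Read-out: Percent of IL-6-only median luminescence | Benchmarks: IL-6-only wells as 100% reference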
PolyA inh = inhibitors of polyadenylation in S. cerevisiae; S. cerevisiae SKY197-pL101 polyadenylation reporter, beta-gal luminescence; efflux-impaired pdr1/pdr3 knockout yeast; score 100 = 6 SD above DMSO; 300,000 tested, 0.02% active; activity score, % at 12 µM;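 active = lowest replicate activity score at least 50, where 100 means six control SD above control mean; inconclusive = lowest score under 50 but half or more replicates reach 50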;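 note: yeast exposed to compound for 9 h at 30 °C; higher score means more reporter readthrough which indicates perturbed polyadenylation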
AHR act = human AHR activation; P35869; 320,000 tested, 2.5% active; AHR-responsive luciferase reporter cells, luminescence; activation, % at 5 µM; in the data active = activation above about 47%
Target sequence (P35869 whole entry, looked up): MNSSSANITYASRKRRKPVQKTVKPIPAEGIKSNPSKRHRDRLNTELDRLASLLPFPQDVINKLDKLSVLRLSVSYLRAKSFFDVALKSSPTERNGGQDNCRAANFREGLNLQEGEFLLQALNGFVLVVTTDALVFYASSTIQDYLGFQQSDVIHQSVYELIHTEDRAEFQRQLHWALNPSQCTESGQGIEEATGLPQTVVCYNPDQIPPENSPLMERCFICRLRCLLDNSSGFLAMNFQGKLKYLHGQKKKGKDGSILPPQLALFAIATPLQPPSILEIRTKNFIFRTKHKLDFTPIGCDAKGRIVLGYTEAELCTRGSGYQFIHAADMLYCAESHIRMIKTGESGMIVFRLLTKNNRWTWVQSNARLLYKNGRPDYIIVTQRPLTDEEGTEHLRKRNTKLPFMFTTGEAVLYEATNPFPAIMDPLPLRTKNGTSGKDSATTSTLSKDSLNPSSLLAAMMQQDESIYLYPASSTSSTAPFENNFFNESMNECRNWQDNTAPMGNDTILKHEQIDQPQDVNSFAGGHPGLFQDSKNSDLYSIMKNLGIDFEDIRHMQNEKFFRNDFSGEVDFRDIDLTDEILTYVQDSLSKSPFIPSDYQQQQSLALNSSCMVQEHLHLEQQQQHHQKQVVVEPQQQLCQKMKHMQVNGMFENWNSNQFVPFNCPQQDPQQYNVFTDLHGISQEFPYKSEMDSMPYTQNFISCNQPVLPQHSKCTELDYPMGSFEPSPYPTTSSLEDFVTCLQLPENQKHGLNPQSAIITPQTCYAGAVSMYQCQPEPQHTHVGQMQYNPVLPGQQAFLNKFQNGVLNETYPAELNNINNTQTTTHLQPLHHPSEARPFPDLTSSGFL
PERK inh = inhibitors of human PERK kinase; Q9NZJ5; CHO PERK-DD fusion, SEAP luminescence translation reporter; inhibition, % at 5.6 µM; 220,000 tested, 0.17% active; AID 1416;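 active = inhibition above the mean inhibition of all tested compounds plus 3 SD, set separately per screening campaign, cut at about 2.9% in these data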;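 note: PERK kinase domain activated by AP20187 dimerizer at 100 nM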
HSF1 inhib = HSF1 inhibition; NIH3T3-HGL HSE-luciferase, MG132-induced, luminescence 8 h; active compounds read low; AID 2098; 300,000 tested, 0.77% active; activity change, negative = inhibition, % at 7.5 µM (by protocol);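 active = more than half of replicate wells show activity change below -50%, luminescence cut by over half; inconclusive = some wells, but at most half, below -50%; inactive = no replicate well below -50%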;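 note: luciferase reports HSF-1 transcriptional activity via heat shock element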
Hits are given with their value; i = inactive; ? = inconclusive; nt = no result shown.

SMILES | Hsp70 act | STAT3 activator | PolyA inh | AHR act | PERK inh | HSF1 inhib
C=CCNC(=S)Nc1sc2c(c1C#N)CCCC2 | i | i | i | i | i | -54.5
COc1ccc(-c2nc3cnccn3c2NCc2ccccc2)cc1SC1CCCCC1 | nt | nt | i | 50.3 | nt | i
Cc1cc(C)c(NC(=O)CN(C)C(=O)CNC(=O)c2cccs2)c(C)c1 | nt | nt | nt | i | nt | nt
Cc1[nH]c2ccccc2c1/C=N/NC(N)=S | nt | nt | i | i | i | i
COC(=O)[C@H]1C[C@H](C(=O)O)[C@@H](C)C1(C)C | nt | nt | nt | i | nt | nt
CC(=O)N/N=C(/c1ccccc1)C(O)c1ccccc1 (configuration not stated) | nt | nt | i | nt | nt | i
O=C(Nc1nccs1)c1ccc(-c2ccccc2[N+](=O)[O-])o1 | nt | nt | i | 68 | nt | i
CCN(CC)Cc1c(O)ccc2c(=O)c(-c3ccc(Cl)cc3)coc12 | nt | nt | i | i | nt | i
CCOc1ccccc1N/C=C(\C#N)c1nc2ccccc2n1C | i | i | i | i | i | i
Cc1ccccc1CO/N=C/c1[nH]ncc1Br | nt | nt | i | i | 3.5 | -84.9
COc1ccc(NC(=S)N2CCN(CCN3C(=O)c4cccc5cccc(c45)C3=O)CC2)cc1 | i | i | i | 97 | i | i
Cn1c(/C=C/c2ccccc2[N+](=O)[O-])nc2ccccc2c1=O | nt | nt | i | nt | nt | i
Cc1c(-c2ccccc2)[n+](=O)c2c(n1[O-])CCC2 | i | i | i | i | i | -87
CCOC(=O)c1sc(Nc2nc3ccc(OC)cc3s2)cc1C | i | i | i | i | i | i
Cc1ccc(NC(=O)COc2cccc(-n3cnnn3)c2)cc1S(=O)(=O)N1CCOCC1 | nt | nt | nt | i | nt | nt
Cn1ccnc1C1CCCCN1C(=O)c1cc(COc2ccc(F)cc2Cl)on1 (configuration not stated) | i | i | i | i | i | -77
Cc1ccc(/C=N/Nc2nnc(Cl)c3ccccc23)cc1 | i | i | i | 61 | i | i
O=C(CCc1ccccc1)c1ccc2c(c1)OCCCO2 | i | i | i | i | i | i
CCOC(=O)c1c(C)[nH]c(C(=O)OCC(=O)Nc2sccc2C(N)=O)c1C | nt | nt | i | 53 | nt | -75
Brc1cc2c(cc1-c1nc3ccccc3s1)OCO2 | nt | nt | i | 53.5 | nt | i
Cn1c(CNC(=O)c2ccccc2F)nnc1SCC(=O)c1ccccc1 | nt | nt | i | i | nt | i
Cc1ccc(-c2nc(-c3ccccn3)no2)cc1 | i | i | i | i | i | -78
CC1O[C@@H](O[C@H](C)CC[C@@H](C)O[C@H]2OC(C)[C@@H](O)C[C@H]2O)C(O)C[C@H]1O (some centres not stated) | nt | nt | i | i | nt | i
Cc1nc(NC(=O)c2ccccc2)nc2cc3c(cc12)OCO3 | i | i | i | i | i | i
Cc1ccc2c(c1)[C@@H]1[C@H](CO2)[C@H](c2ccccc2)[C@@]2(C)C(=O)N[C@H](C)C(=O)N12 | nt | nt | nt | i | nt | nt
SMILES | Hsp70 act | STAT3 activator | PolyA inh | AHR act | PERK inh | HSF1 inhib
CCN1C(=S)SC(=O)C1=C1C=C(C)N(Cc2ccco2)C(C)=C1 | i | i | ? | i | i | -53.9
CCSc1nnc2c(n1)[nH]c1c(C)cccc12 | i | i | i | 53 | i | i
COc1cc(CNS(=O)(=O)c2ccc3c(c2)CC(C)N3C(C)=O)cc(OC)c1OC (configuration not stated) | nt | nt | i | i | nt | i
CCCc1cc(=O)[nH]c(SCC(=O)N(CCOC)c2c(N)n(Cc3ccccc3)c(=O)[nH]c2=O)n1 | nt | nt | i | i | nt | i
Cc1ccc(S(=O)(=O)/N=C2/C=C(Sc3ncn[nH]3)C(=O)c3ccccc32)c(C)c1 | i | 142.3 | nt | 49.9 | i | nt
C/C(Cc1ccccc1)=N\NC(=O)CNC(=O)Cc1ccc(Cl)cc1 | nt | nt | i | i | i | -53.3
Cc1cccc(N2N=C(C(=O)N3Cc4ccccc4CC3C(N)=O)CCC2=O)c1 (configuration not stated) | nt | nt | nt | i | nt | nt
COc1ccc(/C=C(/C#N)c2cccnc2)cc1OC | i | i | i | 64.3 | i | i
CC(C)c1ccc(NC(=S)NNC(=O)C2CC2)cc1 | i | i | i | i | i | i
Cn1cc(/C=C2\SC(=O)NC2=S)c2ccccc21 | i | i | i | 47 | i | i
CCOc1cc(CNS(=O)(=O)c2ccc3c(c2)CC(=O)N3C)cc(OCC)c1OCC | nt | nt | i | i | nt | i
CCOC(=O)N1CCN(C(=O)c2cc3cc(F)ccc3[nH]2)CC1 | nt | nt | i | 58 | nt | i
Cc1[nH]c2ccccc2c1/C=N/NC(=O)c1cccc(Br)c1 | nt | nt | i | 67.8 | nt | i
Oc1ccc(/C=N/Nc2ncnc3nc[nH]c23)cc1 | nt | nt | ? | i | i | i
COC(=O)C1=C(C)N(CCCC(=O)O)C(=O)NC1c1ccc(Br)cc1 (configuration not stated) | nt | nt | i | i | nt | i
CCCOc1ccc2cc(C(=O)NCc3ccccc3)c(=O)oc2c1 | nt | nt | i | i | nt | -61
Cc1csc2c(SCC(=O)NNC(=O)C(Cl)Cl)ncnc12 | nt | nt | i | i | 3.1 | i
COc1cc(OC)c(NC(=O)CCc2ccccc2)cc1Cl | i | i | i | 49.7 | i | i
N#Cc1cc2c(nc1SCc1nc3ccccc3[nH]1)CCC2 | i | i | i | i | i | i
COc1ccccc1/C=C/C=N/NC(=O)Cc1cccn1C | i | i | i | i | i | i
CCOC(=O)c1c(C)[nH]c(C)c1-c1ccccc1OC | i | i | i | i | i | i
Cc1cc(C)nc(Nc2nc(-c3ccccc3)cs2)n1 | nt | nt | i | 75 | nt | i
COc1ccc(C2=NCCn3nc4ccccc4c32)cc1 | nt | nt | nt | 54 | nt | nt
COc1cccc(C(=O)O/N=C(\N)c2ccccn2)c1OC | nt | nt | i | i | nt | i
Cc1nc(Nc2ccncc2)c2oc3ccccc3c2n1 | i | i | i | i | i | i
SMILES | Hsp70 act | STAT3 activator | PolyA inh | AHR act | PERK inh | HSF1 inhib
O=C(COC(=O)Cc1ccccc1F)NC(=O)NC1CCCC1 | nt | nt | nt | i | nt | nt
CCNC(=O)Nc1ccc(OC)cc1OC | i | i | i | i | i | i
O=C(Nc1cc(Cl)ccc1-n1cncn1)c1cc(F)cc(F)c1 | nt | nt | i | i | nt | i
COc1cc2c(cc1NCc1ccccn1)oc1ccccc12 | i | i | i | 63 | i | i
CCCOc1ccccc1NC(=O)c1ccc([N+](=O)[O-])cc1 | i | i | i | 64.3 | i | i
O=C(NCc1nnnn1-c1ccc(Cl)cc1)c1ccc(Br)o1 | nt | nt | i | i | nt | i

Compound activity deposited in PubChem by several laboratories.
